Test results: ChEMBL document CHEMBL1649062, “Integration of lead optimization with crystallography for a membrane-bound ion channel target: discovery of a new class of AMPA receptor positive allosteric modulators” (J Med Chem, 2011)
In brackets after ≈: the same amount, converted by molar mass. One block for each molecule: values may come before it. Activity calls are given as the source filed them.

Assays:
Glutamate receptor 2 [1] = target: T1, Glutamate receptor 2 (Homo sapiens, UniProt P42262); experiment: Allosteric modulation of human recombinant GluA2 receptor flip isoform expressed in HEK293 cells assessed as potentiation of glutamate-induced calcium influx by Fluo-4/FLIPR method; assay type: cell-based
Method in brief: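 Stable GluA2 flip (unedited) cell line grown in DMEM/F12 with 10% FBS and seeded to confluence 2-3 days before use. Cells washed in HEPES buffer (pH 7.3) and loaded with 2 μM Fluo-4 AM for 60 min at room temperature. On FLIPR, compound was added 5 min before 100 μM glutamate. pEC50 and asymptotic maximum are relative to the maximal response to cyclothiazide, n ≥ 3.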

[2] = Kinetic solubility of the compound in phosphate buffered saline of pH 7.4; assay type: physicochemical
Method in brief: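 Kinetic solubility: 10 mM DMSO stock, 5 μL diluted to 100 μL with pH 7.4 phosphate-buffered saline, equilibrated 1 h at room temperature, filtered, filtrate quantified by calibrated flow-injection chemiluminescent nitrogen detection.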

Cytochrome P450 2D6 = Cytochrome P450 2D6 (Homo sapiens, UniProt P10635); experiment: Inhibition of human CYP2D6 by fluorescence assay; assay type: ADME
Method in brief: (§1)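 Recombinant human CYP bactosomes (0.1 mg/mL) in 50 mM potassium phosphate pH 7.4, preincubated 10 min at 37 °C with test compound (0.1-10 μM, 7 concentrations) and fluorogenic substrate. Substrates: ethoxyresorufin 0.5 μM (1A2), FCA 50 μM (2C9), BMC 10 μM (2C19), MMC 10 μM (2D6), DEF 1 μM or 7-BQ 25 μM (3A4). Reaction started with NADPH regenerating system; metabolite formation read over 10 min. IC50 from percent of control rate; miconazole control; triplicate.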

Cytochrome P450 2C19 = Cytochrome P450 2C19 (Homo sapiens, UniProt P33261); experiment: Inhibition of human CYP2C19 by fluorescence assay; assay type: ADME; method in brief: as §1
Cytochrome P450 2C9 = Cytochrome P450 2C9 (Homo sapiens, UniProt P11712); experiment: Inhibition of human CYP2C9 by fluorescence assay; assay type: ADME; method in brief: as §1
Cytochrome P450 1A2 = target: T2, Cytochrome P450 1A2 (Homo sapiens, UniProt P05177); experiment: Inhibition of human CYP1A2 by fluorescence assay; assay type: ADME; method in brief: as §1
T2 sequence (P05177 whole entry): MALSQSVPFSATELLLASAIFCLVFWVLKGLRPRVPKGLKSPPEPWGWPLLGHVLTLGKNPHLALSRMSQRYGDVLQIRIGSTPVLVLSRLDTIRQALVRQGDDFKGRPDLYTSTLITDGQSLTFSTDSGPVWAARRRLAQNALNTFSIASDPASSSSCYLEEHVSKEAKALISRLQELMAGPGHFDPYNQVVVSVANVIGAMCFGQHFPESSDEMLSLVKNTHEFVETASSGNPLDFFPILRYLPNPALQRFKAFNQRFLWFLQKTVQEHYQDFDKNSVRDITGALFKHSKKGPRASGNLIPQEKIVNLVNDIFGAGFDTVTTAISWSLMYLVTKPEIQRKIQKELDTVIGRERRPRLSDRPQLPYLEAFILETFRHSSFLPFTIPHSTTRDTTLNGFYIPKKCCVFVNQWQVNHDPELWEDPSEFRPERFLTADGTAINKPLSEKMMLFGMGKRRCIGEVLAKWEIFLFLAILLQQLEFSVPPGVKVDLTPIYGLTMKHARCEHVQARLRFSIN

Cytochrome P450 3A4 = Cytochrome P450 3A4 (Homo sapiens, UniProt P08684); experiment: Inhibition of human CYP3A4 by fluorescence assay; assay type: ADME; method in brief: as §1
[3] = Plasma protein binding in rat at 3 mg/kg, po; assay type: ADME, organism-based; parameters: dose 3 mg/kg, route oral; conditions: read-out: PPB (converted)
Brain [4] = experiment: Brain tissue binding in rat at 3 mg/kg, po; assay type: ADME, organism-based; parameters: dose 3 mg/kg, route oral; conditions: in vivo
[5] = Apparent permeability of the compound; assay type: ADME; conditions: not told
Method in brief: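 Artificial membrane permeability: donor holds 10 mM sample in pH 7.05 phosphate buffer with 0.5% hydroxypropylcyclodextrin. Membrane is 1.8% phosphatidylcholine and 1% cholesterol in decane. Donor and acceptor concentrations measured by LCMS after 3 h at room temperature; permeability expressed in nm/s.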

[6] = Distribution coefficient, log D of the compound at pH 7.4; assay type: physicochemical; conditions: octanol/water
[7] = AUC (0 to t) in rat blood at 3 mg/kg, po; assay type: ADME, organism-based; parameters: dose 3 mg/kg, route oral; conditions: whole blood
[8] = Cmax in rat blood at 3 mg/kg, po; assay type: ADME, organism-based; parameters: dose 3 mg/kg, route oral; conditions: whole blood
[9] = Blood Clearance in rat at 3 mg/kg, po; assay type: ADME, organism-based; parameters: dose 3 mg/kg, route oral; conditions: whole blood
Method in brief: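 Rats dosed orally at 3 mg/kg; blood sampled via the hepatic portal vein and heart. Estimated clearance derived from in vivo hepatic extraction, taking rat liver blood flow as 85 (mL/min)/kg.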

Glutamate receptor 2 [10] = target: T1, Glutamate receptor 2; experiment: Allosteric modulation of human recombinant GluA2 receptor flip isoform expressed in HEK293 cells assessed as potentiation of glutamate-induced calcium influx by Fluo-4/FLIPR method relative to cyclothiazide; assay type: cell-based
Method in brief: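 Stable GluA2 flip (unedited) cells seeded to confluence 2-3 days before assay; washed in HEPES buffer (145 NaCl, 5 KCl, 2 CaCl2, 1 MgCl2, 5.5 glucose, pH 7.3), loaded with 2 μM Fluo4-AM 60 min at room temperature. FLIPR dual addition: compound 5 min before 100 μM glutamate; fluorescence rise expressed against maximal cyclothiazide response, fitted pEC50 and Asym max; n ≥ 3.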

Rattus norvegicus [11] = experiment: Neurotoxicity in Lister Hooded rat assessed proconvulsant effect at 150 mg/kg, ip by MEST test; assay type: toxicity, organism-based; parameters: dose 150 mg/kg, route intraperitoneal; conditions: in vivo
Method in brief: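 Male Lister Hooded rats pretreated with compound, saline vehicle or picrotoxin 30 min before corneal electroshock (CC50 about 60–70 mA, 0.1 ms); tonic and tonic-clonic seizure threshold scored; brain concentrations taken from satellite rats sampled right after testing.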

Brain [12] = experiment: Drug level in Lister Hooded rat assessed per gram of tissue at 150 mg/kg, ip; assay type: ADME, organism-based; parameters: dose 150 mg/kg, route intraperitoneal; conditions: in vivo
Method in brief: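 Male Lister Hooded rats pretreated 30 min before the maximal electroshock threshold test with compound or saline vehicle; picrotoxin served as positive control. Corneal current applied, CC50 about 60-70 mA, 0.1 ms. Brain levels measured in satellite rats sampled immediately after testing.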

Brain [13] = experiment: Drug level in Lister Hooded rat assessed per gram of tissue at 0.3 mg/kg, ip; assay type: ADME, organism-based; parameters: dose 0.3 mg/kg, route intraperitoneal; conditions: in vivo
Method in brief: (§2)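 Male Lister Hooded rats (n = 9-12/group) tested for reversal of a 24 h delay-induced deficit in novel object recognition. Significant doses flagged. Brain concentrations measured in the study animals at the end of the test.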

Brain [14] = experiment: Drug level in Lister Hooded rat assessed per gram of tissue at 1 mg/kg, ip; assay type: ADME, organism-based; parameters: dose 1 mg/kg, route intraperitoneal; conditions: in vivo; method in brief: as §2
Brain [15] = experiment: Drug level in Lister Hooded rat assessed per gram of tissue at 3 mg/kg, ip; assay type: ADME, organism-based; parameters: dose 3 mg/kg, route intraperitoneal; conditions: in vivo; method in brief: as §2
Brain [16] = experiment: Drug level in Lister Hooded rat assessed per gram of tissue at 10 mg/kg, ip; assay type: ADME, organism-based; parameters: dose 10 mg/kg, route intraperitoneal; conditions: in vivo; method in brief: as §2
Rattus norvegicus [17] = experiment: Cognitive enhancing effect in Wistar rat assessed as reversal of scopolamine-induced amnesic deficit at 30 mg/kg, ip by passive avoidance test
[18] = Distribution coefficient, log D of the compound; assay type: physicochemical; conditions: octanol/water
Rattus norvegicus [19] = experiment: AUC ( 0 to t) in rat at 3 mg/kg, po; assay type: ADME, organism-based, Plasma; parameters: dose 3 mg/kg, route oral; conditions: in vivo
[20] = Cmax in rat at 3 mg/kg, po; assay type: ADME, organism-based; parameters: dose 3 mg/kg, route oral; conditions: in vivo
in vivo = conditions: rat, brain and blood, po, 3 mg/kg

T1 sequence (P42262 whole entry, canonical isoform): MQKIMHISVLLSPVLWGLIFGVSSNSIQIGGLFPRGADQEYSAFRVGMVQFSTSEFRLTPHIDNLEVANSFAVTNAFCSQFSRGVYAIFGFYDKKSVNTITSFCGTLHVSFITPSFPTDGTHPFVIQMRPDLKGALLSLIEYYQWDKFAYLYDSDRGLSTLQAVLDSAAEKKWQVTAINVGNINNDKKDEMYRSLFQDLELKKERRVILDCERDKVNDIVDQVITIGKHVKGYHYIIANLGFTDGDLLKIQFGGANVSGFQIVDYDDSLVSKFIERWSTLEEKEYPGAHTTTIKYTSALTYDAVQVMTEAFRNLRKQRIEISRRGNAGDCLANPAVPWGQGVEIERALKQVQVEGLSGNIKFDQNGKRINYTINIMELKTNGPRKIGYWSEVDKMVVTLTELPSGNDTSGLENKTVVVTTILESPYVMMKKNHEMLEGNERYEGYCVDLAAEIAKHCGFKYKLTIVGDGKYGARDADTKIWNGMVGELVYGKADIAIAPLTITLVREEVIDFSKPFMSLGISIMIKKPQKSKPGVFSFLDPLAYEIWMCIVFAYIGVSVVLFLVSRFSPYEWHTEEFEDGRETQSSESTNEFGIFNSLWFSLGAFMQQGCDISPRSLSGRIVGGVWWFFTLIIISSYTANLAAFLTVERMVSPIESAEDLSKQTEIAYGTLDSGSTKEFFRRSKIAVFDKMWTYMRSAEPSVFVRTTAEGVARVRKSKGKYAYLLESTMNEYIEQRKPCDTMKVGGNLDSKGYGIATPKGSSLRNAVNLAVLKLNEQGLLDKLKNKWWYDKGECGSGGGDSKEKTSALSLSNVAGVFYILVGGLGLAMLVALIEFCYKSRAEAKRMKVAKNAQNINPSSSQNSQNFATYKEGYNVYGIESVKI
Cytochrome P450 2D6, sequence (P10635 whole entry): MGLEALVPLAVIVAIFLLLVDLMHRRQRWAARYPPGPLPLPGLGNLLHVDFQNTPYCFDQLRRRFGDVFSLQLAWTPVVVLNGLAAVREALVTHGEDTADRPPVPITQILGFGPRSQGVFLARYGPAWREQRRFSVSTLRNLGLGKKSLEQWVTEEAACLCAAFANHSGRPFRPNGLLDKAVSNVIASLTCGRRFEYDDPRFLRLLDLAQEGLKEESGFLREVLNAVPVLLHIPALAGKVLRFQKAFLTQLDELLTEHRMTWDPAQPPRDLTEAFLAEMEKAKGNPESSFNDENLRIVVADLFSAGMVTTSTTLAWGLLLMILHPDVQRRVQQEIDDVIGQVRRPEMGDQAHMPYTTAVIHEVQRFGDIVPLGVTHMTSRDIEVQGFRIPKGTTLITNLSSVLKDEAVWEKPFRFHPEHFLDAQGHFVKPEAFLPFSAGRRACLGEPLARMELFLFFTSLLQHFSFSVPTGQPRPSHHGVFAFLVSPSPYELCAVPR
Cytochrome P450 3A4, sequence (P08684 whole entry): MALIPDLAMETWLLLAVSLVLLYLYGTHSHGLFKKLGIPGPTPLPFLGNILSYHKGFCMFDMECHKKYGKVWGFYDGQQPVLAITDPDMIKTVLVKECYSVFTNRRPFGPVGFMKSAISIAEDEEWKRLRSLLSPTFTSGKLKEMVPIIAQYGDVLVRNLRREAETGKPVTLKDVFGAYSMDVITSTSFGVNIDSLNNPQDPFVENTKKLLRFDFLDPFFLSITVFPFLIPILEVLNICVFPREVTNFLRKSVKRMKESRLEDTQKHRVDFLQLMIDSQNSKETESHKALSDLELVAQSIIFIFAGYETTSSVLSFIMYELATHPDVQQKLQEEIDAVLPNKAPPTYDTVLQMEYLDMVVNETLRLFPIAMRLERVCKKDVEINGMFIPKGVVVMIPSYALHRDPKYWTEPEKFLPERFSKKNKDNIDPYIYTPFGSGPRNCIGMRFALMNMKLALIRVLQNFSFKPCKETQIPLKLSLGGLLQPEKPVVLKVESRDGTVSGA
Cytochrome P450 2C19, sequence (P33261 whole entry): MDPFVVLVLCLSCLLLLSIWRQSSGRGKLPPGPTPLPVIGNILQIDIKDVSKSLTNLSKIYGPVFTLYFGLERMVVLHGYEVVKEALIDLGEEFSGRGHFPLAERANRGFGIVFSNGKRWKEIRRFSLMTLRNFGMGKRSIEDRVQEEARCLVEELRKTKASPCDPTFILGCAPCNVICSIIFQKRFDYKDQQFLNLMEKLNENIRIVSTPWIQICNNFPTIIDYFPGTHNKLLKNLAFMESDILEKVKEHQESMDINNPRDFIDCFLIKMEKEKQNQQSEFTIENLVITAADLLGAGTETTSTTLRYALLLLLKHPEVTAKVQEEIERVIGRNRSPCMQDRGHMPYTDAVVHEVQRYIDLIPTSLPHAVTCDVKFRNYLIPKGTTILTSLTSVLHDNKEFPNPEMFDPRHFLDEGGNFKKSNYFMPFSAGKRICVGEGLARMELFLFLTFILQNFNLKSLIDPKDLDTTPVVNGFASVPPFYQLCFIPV
Cytochrome P450 2C9, sequence (P11712 whole entry): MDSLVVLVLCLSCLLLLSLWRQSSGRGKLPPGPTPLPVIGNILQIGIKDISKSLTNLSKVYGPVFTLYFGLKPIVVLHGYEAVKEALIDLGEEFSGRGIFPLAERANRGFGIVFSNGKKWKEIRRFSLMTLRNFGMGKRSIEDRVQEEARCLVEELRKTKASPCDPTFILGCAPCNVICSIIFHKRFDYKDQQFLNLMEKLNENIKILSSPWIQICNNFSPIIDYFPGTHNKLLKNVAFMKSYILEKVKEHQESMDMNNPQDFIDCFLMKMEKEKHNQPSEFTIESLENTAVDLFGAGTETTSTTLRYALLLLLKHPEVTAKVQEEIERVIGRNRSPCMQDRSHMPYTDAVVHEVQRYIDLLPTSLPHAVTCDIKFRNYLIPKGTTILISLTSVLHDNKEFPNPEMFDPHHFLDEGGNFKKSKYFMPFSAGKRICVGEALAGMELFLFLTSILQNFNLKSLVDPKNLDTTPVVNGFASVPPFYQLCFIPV

EC50 (Glutamate receptor 2 [1]): 20 µM | solubility kinetic [2]: 207 µg/mL (≈ 516 µM) | IC50 (Cytochrome P450 2D6): > 10 µM | IC50 (Cytochrome P450 2C19): > 10 µM | IC50 (Cytochrome P450 2C9): > 10 µM | IC50 (Cytochrome P450 1A2): > 10 µM | IC50 (Cytochrome P450 3A4): > 10 µM | fraction unbound [3]: 0.064 | Brain tissue binding (% bound) (Brain [4]): 96.3% | Papp [5]: 47 ×10⁻⁶ cm/s | logD [6]: 2.5 | AUC(0-t) [7]: 481 ng·h/mL | Cmax [8]: 76 ng/mL | CL/F [9]: 22 mL/min/kg | Activity (Glutamate receptor 2 [10]): 120% | Drug uptake (Brain [12]): 8988 ng/g | Drug uptake (Brain [13]): 22 ng/g | Drug uptake (Brain [14]): 79 ng/g | Drug uptake (Brain [15]): 386 ng/g | Drug uptake (Brain [16]): 1413 ng/g
Compound: O=C1CCCN1Cc1c(F)cc(-n2nc(C(F)(F)F)c3c2CCOC3)cc1F
Activity (Rattus norvegicus [11]): Non-toxic | Activity (Rattus norvegicus [17]): Active

EC50 (Glutamate receptor 2 [1]): 25.1 µM | logD [18]: 3 | solubility kinetic [2]: 138 µg/mL (≈ 409 µM) | IC50 (Cytochrome P450 2D6): 6 µM | AUC (Rattus norvegicus [19]): 78 ng·h/mL | Cmax [20]: 50 ng/mL | fraction unbound [3]: 0.048 | Brain tissue binding (% bound) (Brain [4]): 98.2% | Activity (Glutamate receptor 2 [10]): 94% | Kp (in vivo): 1.3
Compound: CN(C)C(=O)c1ccc(-n2nc(C(F)(F)F)c3c2CCCC3)cc1
